# T cruzi repl: T. cruzi replication inhibition; hit rate 1.4% among 300,000; inhibition, % (no concentration beside the values); AID 1885; T. cruzi beta-gal in NIH3T3, luminescence, 90 h;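 active = mean inhibition across valid replicates above about 55%, limit read from the data; inconclusive = mean below that limit but half or more replicates reach it; inactive = mean below it, under half of replicates reach it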;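 also: signal also drops with host cell toxicity which is not excluded here; higher percent means less beta-gal luminescence so fewer parasites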
#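 System: mouse NIH/3T3 fibroblasts infected with β-gal-expressing T. cruzi Tulahuen C4 / Input: NIH/3T3 cells, 5,000 per well / Buffer or medium: Low-serum DMEM with 2% FBS / Probe or stimulus: 5000 reporter trypomastigotes per well / Schedule: ≥90 h infection period, 3 h prior cell attachment / Measured by: GalScreen luminescence, 60 min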
# Beta apoptosis: beta cell apoptosis inhibition | INS-1E cytokine-induced death, ATP luminescence, 48 h; percent of positive-control rescue, neutral wells zero | protection from apoptosis, % (no concentration beside the values) | hit rate 0.8% among 300,000 | AID 435005;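 active = Every replicate reaches about 75%, or at least half do and their mean reaches it too, limit read from the data; inconclusive = At least half of replicates reach the limit but their mean does not; inactive = Under half of replicates reach the limit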;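 also: higher means more ATP so stronger rescue from cytokine killing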
# SKKanGAS inh: inhibitors of SKKanGAS S. pyogenes growth in kanamycin (SK-promoter or general growth effect); AID 1662; BacTiter-Glo, 6 h; inhibition, % at 7.5 µM; hit rate 1.3% among 300,000;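 active = mean replicate score, as percent of positive control median, at least 50; inconclusive = mean below 50 but one replicate at or above 50; inactive = mean and every replicate below 50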;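 also: strain carries kanamycin resistance gene driven by streptokinase promoter and grows in 40 µg/ml kanamycin; loss of luminescence reflects streptokinase promoter inhibition or plain growth inhibition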
# Calb FLC: C. albicans growth modulation with fluconazole; C. albicans CaCi-2 + fluconazole, Alamar Blue growth, 48 h; growth inhibition, % (concentration not given with the values); hit rate 0.57% among 300,000;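 active = growth inhibition above about 58% in most replicates, limit read from the data, passing the limit was not always enough; inconclusive = exactly half the replicates above a set limit; inactive = most replicates below a set limit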;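 also: all wells also contain fluconazole at 8 µg/ml as a sub-toxic cotreatment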
# Mdm2-MdmX inh: human Mdm2/MdmX binding inhibition | O15151+Q00987 | SaOS-2 split-luciferase Mdm2/MdmX complementation, luminescence | inhibition, % at 8 µM | hit rate 3% among 330,000;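 active = inhibition of at least 50% at 8 µM in the primary screen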
# Target sequence (O15151 whole entry, looked up): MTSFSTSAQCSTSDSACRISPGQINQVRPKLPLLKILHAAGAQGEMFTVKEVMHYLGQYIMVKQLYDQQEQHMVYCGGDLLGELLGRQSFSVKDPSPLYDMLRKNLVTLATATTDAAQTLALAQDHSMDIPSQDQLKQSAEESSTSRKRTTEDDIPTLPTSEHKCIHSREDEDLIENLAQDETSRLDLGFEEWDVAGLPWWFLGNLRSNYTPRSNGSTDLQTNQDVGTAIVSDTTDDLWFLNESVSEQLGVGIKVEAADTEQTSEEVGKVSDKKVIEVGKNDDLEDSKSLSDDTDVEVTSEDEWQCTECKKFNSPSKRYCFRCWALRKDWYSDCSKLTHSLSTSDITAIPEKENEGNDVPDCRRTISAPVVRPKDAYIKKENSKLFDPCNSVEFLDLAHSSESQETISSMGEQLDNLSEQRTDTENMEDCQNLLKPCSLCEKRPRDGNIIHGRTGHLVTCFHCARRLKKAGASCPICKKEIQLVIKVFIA
# Target sequence (Q00987 whole entry, looked up): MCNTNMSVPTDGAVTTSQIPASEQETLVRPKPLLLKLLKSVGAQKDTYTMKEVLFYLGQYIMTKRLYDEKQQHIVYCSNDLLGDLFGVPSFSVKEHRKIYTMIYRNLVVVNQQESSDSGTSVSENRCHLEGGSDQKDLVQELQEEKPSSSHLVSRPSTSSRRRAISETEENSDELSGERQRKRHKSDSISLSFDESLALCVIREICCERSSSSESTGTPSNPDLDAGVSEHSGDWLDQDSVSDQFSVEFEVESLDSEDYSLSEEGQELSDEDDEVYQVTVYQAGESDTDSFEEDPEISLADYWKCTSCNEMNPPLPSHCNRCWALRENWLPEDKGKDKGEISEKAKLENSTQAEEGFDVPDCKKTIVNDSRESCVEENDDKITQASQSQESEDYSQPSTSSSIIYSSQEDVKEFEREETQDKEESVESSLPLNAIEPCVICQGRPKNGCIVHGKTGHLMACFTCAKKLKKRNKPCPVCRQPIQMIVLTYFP
# CSC inhib: cancer stem cell inhibition; hit rate 1.1% among 300,000; AID 2717; cancer stem cell-like cells viability, luminescence; inhibition, % at 7.5 µM; in the data active = inhibition above about 75%; inconclusive = no clear call, values can overlap the other calls; tested in HMLE shEcad cells
# Mdm2 MdmX conf: confirmation of human Mdm2/MdmX interaction inhibitors; Mdm2-MdmX binding, luminescent assay; hit rate 55% among 10,000; AID 489028; inhibition, % at 8 µM; shares compounds with Mdm2-MdmX inh; in the data active = inhibition above about 40%
# FLuc counter: full-length luciferase inhibition in Mdm2/MdmX counter-screen | shares compounds with Mdm2-MdmX inh | SaOS-2 full-length luciferase counterscreen, luminescence | inhibition, % at 8 µM | hit rate 77% among 6,200 | AID 504607;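 active = mean inhibition at 8 µM reaching about 37%, which flags the compound as non-specific, limit read from the data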;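 also: p53-null SaOS-2 cells with luciferase driven by a doxycycline-inducible promoter; compound on cells about two nights before reading with doxycycline added after day one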
# A number is an active result; i = inactive; ? = inconclusive; nt = no result shown. Only some compounds are listed: those with a hit (about 5.7% of all), similar ones and a draw of the others.
SMILES,T cruzi repl,Beta apoptosis,SKKanGAS inh,Calb FLC,Mdm2-MdmX inh,CSC inhib,Mdm2 MdmX conf,FLuc counter
CC(=O)N1CCc2c(sc(NC(=O)c3ccc([N+](=O)[O-])o3)c2C#N)C1,i,nt,i,i,nt,nt,nt,nt
COc1cc(/C=C2\SC(=S)N(CCC(=O)N3CCCCC3)C2=O)cc(OC)c1OC,i,i,i,i,68,nt,43,63
Cc1ccc(/C=N/NC(=O)c2c(C)nc3ccc(Br)cn23)cc1,i,i,i,i,50.4,i,54.6,53.4
O=C(CCCN1C(=O)/C(=C\c2ccco2)SC1=S)Nc1ccc2ccccc2c1,i,i,i,i,60.3,86.2,i,98.2
C/C(=N\NC(=O)COc1ccc(C(C)(C)C)cc1)c1cc2ccccc2o1,i,i,i,i,i,i,nt,nt
CCCn1c(SC(C)C(=O)NC2CC2)nnc1-c1ccncc1 (stereo not given),nt,i,nt,nt,i,nt,nt,nt
NC(=O)c1sc2nc3c(c(-c4ccco4)c2c1N)CCC3,i,i,i,?,77,i,55,i
COc1ccc(C(=O)NC(=S)Nc2ccc3oc(=O)ccc3c2)cc1,i,i,i,i,73.3,nt,i,84.1
CC1=NNC(=O)/C1=C\c1cn(-c2ccccc2)nc1-c1cccs1,i,98.8,i,i,83.1,81.3,56.4,i
COc1ccc(C2CC(c3cccc(F)c3)=NN2c2ccc(S(N)(=O)=O)cc2)cc1 (stereo not given),nt,nt,nt,nt,80.9,nt,i,nt
Cc1ccc(-c2nnc(Nc3ccc4c(c3)OCO4)c3ccccc23)cc1S(=O)(=O)NC(C)C,i,i,i,i,i,i,nt,nt
CC(C)NC(=O)C1CCN(c2ccc(S(=O)(=O)N3CCOCC3)cc2Cl)CC1,i,i,i,i,i,i,nt,nt
Cn1c(NCC(O)c2ccccc2)nc2c1c(=O)n(Cc1ccc(Cl)c(Cl)c1)c(=O)n2C (stereo not given),i,i,i,i,63,i,i,nt
O=S(Cc1ccc(Br)cc1)Cc1nnc(SCc2ccc(Cl)cc2)n1-c1ccccc1 (stereo not given),i,i,i,i,50.5,i,i,69.9
O=C(CCCN1C(=O)/C(=C/c2ccccc2)SC1=S)Nc1ccccc1O,i,nt,i,i,95,i,88,i
CCN(CC)CC(=O)N1c2ccccc2Sc2ccccc21,i,i,i,i,i,i,nt,nt
O=C(CCl)Nc1ccccc1C(=O)c1ccccc1,i,i,i,i,i,i,nt,nt
CN1CCN(CCCNC(=O)c2cc3c(=O)n(C)c4ccccc4c3s2)CC1,i,i,i,i,54,i,i,nt
Cc1c(Cl)cccc1N1C(=O)CC(NNC(=O)c2ccc3c(c2)OCO3)C1=O (stereo not given),nt,i,nt,nt,i,i,nt,nt
COc1ccc(CNC(=O)[C@H](C)NC(=O)N2CCn3c2nc2ccccc23)cc1,i,nt,i,i,i,i,nt,nt
Cn1c(SCC(=O)c2ccc3c(c2)NC(=O)CO3)nc2ccccc21,i,i,i,i,i,i,nt,nt
CCOC(=O)C1=C(N)OC2=C(C(=O)CC(C)(C)C2)C1c1cccs1 (stereo not given),i,i,i,i,i,i,nt,nt
Cc1cccc(NC(=O)CSCC(=O)Nc2ccc(S(=O)(=O)N3CCCC3)cc2)c1,i,i,i,i,i,i,nt,nt
O=C(Nc1nnc(C2=COCCO2)o1)c1cccc([N+](=O)[O-])c1,i,nt,i,i,i,i,nt,nt
Cc1cc(-c2n[nH]c(=S)n2/N=C/c2ccc(Br)s2)n[nH]1,i,i,i,i,i,i,nt,nt
SMILES,T cruzi repl,Beta apoptosis,SKKanGAS inh,Calb FLC,Mdm2-MdmX inh,CSC inhib,Mdm2 MdmX conf,FLuc counter
O=C(NNC(=O)c1cccc2ccccc12)c1ccccc1O,i,i,i,i,52,i,42,60
N=c1ccn(Cc2ccccc2Cl)cc1,i,nt,i,i,i,i,nt,nt
CCOC(=O)C1CCN(Cc2ccc(O)c3ncccc23)CC1,55,85,i,112,81,i,62,50
O=C(Nc1ccccc1C(=O)NC(Cc1ccccc1)C(=O)NC1CCCCCC1)c1ccccc1 (stereo not given),i,i,i,i,62,i,i,nt
CC(=O)/C(C#N)=C1\NC(=O)C(Cc2ccc(C)c(Cl)c2)S1 (stereo not given),i,i,i,i,79.4,i,78.1,i
COc1ccc2[nH]c3c(C)c4ccncc4c(C)c3c2c1,58,100,97,105,100,i,92,i
O=C(CN1C(=O)S/C(=C/c2ccncc2)C1=O)N1CCOCC1,i,i,i,i,65,i,i,nt
Cc1ccn2c(NC3CCCC3)c(-c3ccncc3)nc2c1,i,i,i,i,i,i,nt,nt
OC(COc1ccc(CNCCc2ccc(C(F)(F)F)cc2)cc1)CN1CCCCC1 (stereo not given),58.6,i,i,i,99.6,i,99.0,53.1
CCN1CCCC1CNC(=O)c1ccc2c(c1)NC(=O)/C(=C\c1ccc(OC)c(OC)c1)S2 (stereo not given),i,i,i,i,52.5,i,i,nt
O=C1C=C(c2cccs2)C[C@H](c2ccccc2)[C@H]1n1nnc([N+](=O)[O-])n1,i,101.0,i,i,73.6,149.3,54.1,171.5
N#Cc1ccccc1OCC(=O)N1CCN(S(=O)(=O)c2ccc(Cl)cc2)CC1,nt,i,nt,nt,i,i,nt,nt
Oc1nc(Nc2ccc(Cl)cc2Cl)sc1/C=C1\C=Nc2ccccc21,i,nt,115.0,i,86.0,i,i,nt
COc1ccc(C(CCNCc2ccc(OC(C)C)cc2)C(C)C)cc1 (stereo not given),i,i,i,i,85,i,i,71
CCCCn1c(SCC(=O)N2c3ccccc3Sc3ccccc32)nc2c1c(=O)n(C)c(=O)n2C,i,i,i,i,59.1,i,i,nt
Cc1cccc2c(C(=O)N3CCN(c4ccccc4)CC3)cc(-c3ccncc3)nc12,i,i,i,i,57.2,i,75.4,69.4
CCCCNc1cc(C)nc(NCc2ccccc2)n1,i,104,i,i,67,i,60,39
N#C/C(=C\c1c(N2CCCCC2)nc2ccccn2c1=O)S(=O)(=O)c1ccccc1,i,i,i,i,i,i,nt,nt
COc1cccc(NC(=O)c2nnn(CC(=O)Nc3cc(C)cc(C)c3)c2N)c1,i,nt,i,i,74.0,i,i,nt
COc1cccc(CN2CCN(Cc3cc4ccccc4o3)CC2CCO)c1 (stereo not given),i,i,i,i,i,i,nt,nt
COc1ccc(C(=O)NCCc2ccc(C(F)(F)F)cc2)cc1S(=O)(=O)N1CCOCC1,nt,i,nt,nt,i,nt,nt,nt
COc1ccc(/C=C2/SC(=S)N(CCCC(=O)Nc3ccc(O)cc3)C2=O)cc1,i,i,i,i,88.1,i,90.4,56.0
CCCc1cc(C(=O)N2CCCC(N3CCN(c4ccccc4F)CC3)C2)n(C)n1 (stereo not given),i,i,i,i,i,i,nt,nt
CCOc1ccc(Nc2nc(N)nc(CCl)n2)cc1,i,i,i,i,98.1,i,98.0,56.5

# Compound activity deposited in PubChem by several laboratories.
